Shown are actives, neighbours in structure and some others; about 3.1% of the full set was active somewhere.
MEKK3 PB1 HTS – modulators of MEKK3-MEK5 PB1 binding, primary screen, biochemical, wildtype MEKK3, multiplex bead flow cytometry, Alexa488-MEK5. Mitogen-activated protein kinase kinase kinase 3 (Homo sapiens), Q99759. bead-based flow cytometry, Alexa488-MEK5 binding to MEKK3; actives lie on both sides; 0 = blocked by unlabeled MEK5, 100 = vehicle. binding response (% of control), % at 10 µM. hit rate 1.4% among 290,000. AID 1529, 2009;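 active means binding response more than 3 SD above or below the average of its plate-row segment, actives on both sides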;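 further: Alexa488 bead fluorescence after subtracting the streptavidin-only scavenger bead signal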
MEKK2 WT-MEK5 – modulators of MEK5 binding to wildtype MEKK2, primary screen, biochemical, multiplex bead flow cytometry, Alexa488-MEK5; Mitogen-activated protein kinase kinase kinase 2 (Homo sapiens), Q9Y2U5; Alexa488-MEK5 binding to MEKK2 WT; actives lie on both sides; binding response (% of control), % at 10 µM; hit rate 1.1% among 290,000; in the data active means binding response below about 67% or above about 130%
PREPL inh – PREPL enzyme inhibitors, primary screen, biochemical, fluorescence polarization. Prolyl endopeptidase-like (Homo sapiens), Q4J6C6. recombinant PREPL, fluorescence polarization activity-based probe. inhibition, % at 5.96 µM. hit rate 0.68% among 320,000. AID 2751, 2010; in the data active means inhibition above about 43%
UBC13 polyUb – UBC13 polyubiquitin chain formation inhibitors, primary screen, biochemical, TR-FRET, uHTS. inhibition, % at 20 µM. hit rate 0.47% among 330,000. AID 485273, 2010; in the data active means inhibition above about 45%, passing the limit was not always enough
MEKK2mut PB1 HTS – MEK5 binding signal on mutant MEKK2 PB1, primary screen, biochemical, multiplex bead flow cytometry, Alexa488-MEK5; Alexa488-MEK5 binding to MEKK2 mutant; percent response, % at 10 µM; hit rate 0.35% among 290,000; AID 1530, 2009; in the data active means percent response above about 24%, passing the limit was not always enough
Apaf1 inhib – inhibitors of human Apaf-1 apoptosome, primary screen, biochemical, DEVD-Rh110 fluorescence, uHTS; hit rate 0.71% among 330,000; Apoptotic protease-activating factor 1 (Homo sapiens), O14727; inhibition, % at 20 µM; AID 489030, 2010; reconstituted apoptosome caspase-3 activity; active means inhibition of at least 40% at 20 µM
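Material: reconstituted apoptosome with Apaf-1, cytochrome c, caspase-9, procaspase-3, dATP / Buffer or medium: pH 7.5 Hepes buffer with CHAPS, BSA, DTT / Also added: cytochrome c with DEVD-Rh110 / Schedule: compound with Apaf-1, dATP, procaspase-3 30 min, then 50 min reaction, room temperature / Technique: rhodamine 110 fluorescence at Ex 480/Em 540 nm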
MEKK2wt confirm – modulators of MEK5 binding to wildtype MEKK2, confirmation, biochemical, single concentration, multiplex bead flow cytometry | shares compounds with MEKK3 PB1 HTS | Alexa488-MEK5 binding to MEKK2 WT; actives lie on both sides | binding response (% of control), % at 10 µM | hit rate 2.4% among 5,900; in the data active means binding response below about 16% or above about 210%; inactive means in between
MEKK2mut-MEK5 – mutant MEKK2 PB1-MEK5 binding signal retest – biochemical, single concentration, multiplex bead flow cytometry, confirmation; AID 1893, 2009; shares compounds with MEKK3 PB1 HTS; percent response, % at 10 µM; hit rate 2% among 5,900; Alexa488-MEK5 binding to MEKK2 mutant; in the data active means percent response mostly above about 71%, no sharp cut-off; inactive means mostly below about 38%;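 further: higher means compound restores mutant binding toward wildtype level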
MEKK3-MEK5 inh – MEKK3 wild-type PB1 binding to MEK5, inhibitors, confirmation, biochemical, bead multiplex flow cytometry, single concentration, wildtype; shares compounds with MEKK3 PB1 HTS; Alexa488-MEK5 binding to MEKK3; hits give low values; binding response (% of control), % at 10 µM; hit rate 1.8% among 5,900;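 active means binding response below 72% of control, or above a set upper limit, though filed actives all read lower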
A number is an active result.

COc1cc(/C=N/NC(=O)c2cc3ccccc3cc2O)ccc1OCCN1CCCCC1 was read as MEKK3 PB1 HTS inactive, MEKK2 WT-MEK5 229, PREPL inh inactive, UBC13 polyUb inactive, MEKK2mut PB1 HTS inactive, Apaf1 inhib inactive, MEKK2wt confirm 207, MEKK2mut-MEK5 82 and MEKK3-MEK5 inh inactive.
For OCC1(Cc2ccccc2)CCN(Cc2cnn(-c3ccccc3F)c2)CC1 the results were MEKK3 PB1 HTS inactive, MEKK2 WT-MEK5 520, PREPL inh inactive, UBC13 polyUb inactive, MEKK2mut PB1 HTS 362, Apaf1 inhib inactive, MEKK2wt confirm inactive, MEKK2mut-MEK5 inactive and MEKK3-MEK5 inh inactive.
For Clc1cccc(/C=N/N2CCN(Cc3ccccc3)CC2)c1 the results were MEKK3 PB1 HTS inactive, MEKK2 WT-MEK5 inactive, PREPL inh inactive, UBC13 polyUb inactive, MEKK2mut PB1 HTS inactive and Apaf1 inhib inactive.
Screening CC1CCCC(C)N1C(=O)Cn1nnc(-c2ccc([N+](=O)[O-])cc2)n1 (centres undefined) returned MEKK3 PB1 HTS inactive, MEKK2 WT-MEK5 inactive, PREPL inh inactive, UBC13 polyUb inactive, MEKK2mut PB1 HTS inactive and Apaf1 inhib inactive.
Cc1ccc(C(=O)NN2C(=O)C3C4c5ccccc5C(c5ccccc54)C3C2=O)cc1 (centres undefined) was read as MEKK3 PB1 HTS 129.0, MEKK2 WT-MEK5 inactive, PREPL inh inactive, UBC13 polyUb inactive, MEKK2mut PB1 HTS inactive, Apaf1 inhib inactive, MEKK2wt confirm inactive, MEKK2mut-MEK5 inactive and MEKK3-MEK5 inh inactive.
CC(C(=O)NCCc1ccc(F)cc1)N1CCN(Cc2ccccc2)CC1 (centres undefined) was read as MEKK3 PB1 HTS inactive, MEKK2 WT-MEK5 inactive, PREPL inh inactive, UBC13 polyUb inactive, MEKK2mut PB1 HTS inactive and Apaf1 inhib inactive.
CCOC(=O)c1ccc(N2CN(CC)CNC2=S)cc1 was read as MEKK3 PB1 HTS 130, MEKK2 WT-MEK5 inactive, PREPL inh inactive, UBC13 polyUb inactive, MEKK2mut PB1 HTS inactive, Apaf1 inhib inactive, MEKK2wt confirm inactive, MEKK2mut-MEK5 inactive and MEKK3-MEK5 inh inactive.
For O=C(NCCCN1CCOCC1)C(=O)N/N=C/c1ccccc1 the results were MEKK3 PB1 HTS 157.0, MEKK2 WT-MEK5 inactive, PREPL inh inactive, UBC13 polyUb inactive, MEKK2mut PB1 HTS inactive, Apaf1 inhib inactive, MEKK2wt confirm inactive, MEKK2mut-MEK5 inactive and MEKK3-MEK5 inh inactive.
Screening CCC(CC)c1nnc(NC(=O)C2CSC3(C)CCC(=O)N23)s1 (centres undefined) returned PREPL inh inactive, UBC13 polyUb inactive and Apaf1 inhib inactive.
COC(=O)C(C(C)C)N(Cc1cc(OC)cc(OC)c1)S(=O)(=O)CCl (centres undefined) was read as Apaf1 inhib inactive.
`CCOC(=O)c1cn(Cc2ccccc2)nn1` gave MEKK3 PB1 HTS 131, MEKK2 WT-MEK5 inactive, PREPL inh inactive, UBC13 polyUb inactive, MEKK2mut PB1 HTS inactive, Apaf1 inhib inactive, MEKK2wt confirm inactive, MEKK2mut-MEK5 inactive and MEKK3-MEK5 inh inactive.
`C#CCOCCOCCOCCNc1nc(N2CCN(C(=O)[C@H](CCCCN)n3cc(CC(C)O)nn3)CC2)nc(N2CCN(C(=O)[C@H](CCCCN)n3cc(CC(C)O)nn3)CC2)n1` (some centres undefined) gave PREPL inh inactive, UBC13 polyUb inactive and Apaf1 inhib inactive.

High-throughput results from PubChem BioAssay.
